The values that follow come from ChEMBL document CHEMBL1151834, “Bioactive alkaloids from endophytic Aspergillus fumigatus” (J Nat Prod, 2009).

Counter-ions that a name gives are not always drawn. The source made the active and inactive calls. The rule behind the calls is not given here.

Holding throughout (format): functional, cell-based
The subject of one test is KB. Briefly: Cytotoxicity against human KB cells after 48 hrs by MTT assay. An outline of the steps:
(§1)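 Exponential-phase cells plated, allowed 24 h to establish, then exposed to compound dilutions for 48 h. MTT added (0.1 mg/well) for 4 h, supernatant removed, formazan dissolved in DMSO, absorbance read at 570 nm. IC50 taken as concentration giving 50% growth inhibition; mean ± SD of three experiments run in triplicate.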
In general terms: Tetrazolium dyes change colour on reduction, which living cells bring about.

The next test deals with K562. Briefly: Cytotoxicity against human K562 cells after 48 hrs by MTT assay. The conditions noted are these: K562, 48 h. An outline of the steps:
as §1

For the next test, the system named is MCF7. Briefly: Cytotoxicity against human MCF7 cells after 48 hrs by MTT assay. An outline of the steps: as §1
In another test the test system is PC-12. Briefly: Induction of neurite outgrowth in rat PC12 cells at 10 uM after 2 days by phase-contrast microscope. An outline of the steps: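 PC12 cells kept in DMEM with 10% heat-inactivated fetal calf serum, 5% horse serum, penicillin 50 units/mL and streptomycin 50 µg/mL at 37 °C, 5% CO2. Seeded at 1 × 10^4 cells/mL, cultured one day, then medium replaced with fresh medium containing compound. Cultured 2 days; neurite outgrowth observed by phase-contrast microscopy against untreated control.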

One may read the IC50 as the concentration that gives 50% inhibition. Lower therefore signals greater potency. Turning to `C=CC(C)(C)c1[nH]c2cccc3c2c1C[C@@H]1[C@@H]3C[C@@H](C)CN1C`, the outcome with KB, in the test with MCF7 and in the test with PC-12 was inactive. Moreover, the IC50 in the test on K562 was found to be 3.1 µM.
Take `COc1ccc2c(c1)NC(=O)[C@@]21C[C@H]2C(=O)N3CCC[C@H]3C(=O)N2[C@H]1C=C(C)C`: the outcome in the test with KB, in the test on MCF7 and with PC-12 was inactive.
Consider `COc1ccc2c3c([nH]c2c1)[C@H](C=C(C)C)N1C(=O)[C@@H]2CCCN2C(=O)[C@@H]1C3` [FUMITREMORGIN], for which the result with KB, in the test with MCF7 and in the test with PC-12 was inactive. For the same compound, half-maximal inhibition with K562 (IC50) was put at 41 µM.
Consider `C/C=C\[C@H](O)[C@H](O)C1=C(C)C(=O)[C@]2(O1)C(=O)N[C@@](OC)(C(=O)c1ccccc1)[C@@H]2O`, for which the outcome in the test on KB and in the test on MCF7 was inactive.
Consider `COc1ccc2c(C[C@@H]3NC(=O)[C@@H]4CCCN4C3=O)c(CC=C(C)C)[nH]c2c1` [TRYPROSTATIN A], for which the result in the test on KB, in the test on MCF7 and in the test with PC-12 was inactive. The 50% inhibitory concentration (IC50) in the test on K562 was 41 µM.
With `C[C@@H]1N[C@@H]2N(C1=O)c1ccccc1[C@@]21C[C@@H](n2cnc3ccccc3c2=O)C(=O)O1`, the outcome in the test on KB, in the test with MCF7 and in the test with PC-12 was inactive.
In the test with K562, `COc1cccc2c1C(=O)c1c(O)c3c(c(O)c1C2=O)C[C@@](O)(C(=O)CO)C[C@@H]3O[C@H]1C[C@H](N)[C@H](O)[C@H](C)O1` [DOXORUBICIN HYDROCHLORIDE] came in with an IC50 of 1.2 µM. This counts as single-digit micromolar.
In the case of `CC(C)=C[C@H]1c2[nH]c3ccccc3c2C[C@H]2C(=O)N3CCC[C@H]3C(=O)N21`, the outcome in the test on KB, in the test with MCF7 and in the test on PC-12 was inactive.
Regarding `COc1ccc2c(c1)NC(=O)[C@@]21C=C2C(=O)N3CCC[C@H]3C(=O)N2[C@H]1C=C(C)C`, the outcome in the test with KB, with MCF7 and with PC-12 was inactive.
Regarding `CC/C=C\[C@H](O)[C@H](O)C1=C(C)C(=O)[C@]2(O1)C(=O)N[C@@](OC)(C(=O)c1ccccc1)[C@@H]2O`, the result in the test with KB and in the test on MCF7 was inactive. The result with PC-12 was Active.
For `C=CC(C)(C)c1[nH]c2cccc3c2c1C[C@@H]1[C@@H]3[C@@H](O)[C@@H](C)CN1C`, the outcome in the test on KB, with MCF7 and with PC-12 was inactive. The compound also registered an IC50 with K562 of 41 µM.
On to `COc1ccc2c3c4n(c2c1)[C@H](C=C(C)C)OOC(C)(C)C[C@@H]4N1C(=O)[C@@H]2CCCN2C(=O)[C@]1(O)[C@H]3O` [VERRUCULOGEN], for which the result with KB, in the test with MCF7 and in the test on PC-12 was inactive. Moreover, the IC50 with K562 stood at 41 µM.
`CC(C)=CCc1[nH]c2ccccc2c1C[C@@H]1NC(=O)[C@@H]2CCCN2C1=O` [TRYPROSTATIN B]: the result in the test with KB, in the test on MCF7 and in the test on PC-12 was inactive. The compound further displayed an IC50 in the test with K562 of 41 µM.
Regarding `CS[C@]1(CO)C(=O)N2[C@H]3C(=CC=CC3O)C[C@@]2(SC)C(=O)N1C` (stereo partly specified) [DIMETHYLGLIOTOXIN], the result in the test with KB, in the test with MCF7 and in the test with PC-12 was inactive. In the test with K562, this compound came in with an IC50 of 41 µM.
